Results: paper PMC5395305 (Bioorganic & medicinal chemistry letters, 2017)
Values belong to the molecule of their own block, whether it stands above or below them.

Columns and labels:
[1] = test system: Rho/MRTF/SRF pathway (SRE.L promoter luciferase reporter); assay: Inhibition of Gα12-stimulated SRE.Luciferase activity in HEK293T cells; type: cell-based
Method in brief: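 HEK293T cells were transfected with a luciferase reporter driven by the MRTF-selective SRE.L promoter. Reporter activity was Gα12-stimulated, and inhibition of luciferase signal by test compound was measured. Values are means of n ≥ 3.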

[2] = test system: bleomycin-induced dermal fibrosis; assay: Bleomycin-induced dermal fibrosis in mice; type: in vivo; conditions: PO 50 mg/kg qd, 14 days, vs bleomycin treatment alone
Method in brief: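 Three groups of mice (n=8) were treated daily for 14 days. Controls received intracutaneous PBS. The bleomycin group received intracutaneous bleomycin with concurrent oral gavage of vehicle. The treated group received intracutaneous bleomycin with concurrent oral gavage of test compound at 50 mg/kg. Read-outs were dermal thickness and hydroxyproline content, each compared with bleomycin alone.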

[3] = test system: bleomycin-induced dermal fibrosis; conditions: mice, 14 days of IP dosing, 100 mg/kg bid; cited from earlier work
[4] = Stability to incubation with mouse liver microsomes; type: in vitro ADME; conditions: relative to 1
ACTA2 expression = assay: ACTA2 mRNA expression; type: cell-based; conditions: Homo sapiens, Fibroblast, 24 h, read-out: ACTA2 (%ctrl), inhibition of ACTA2 expression (percent control), TGF-β-stimulated human dermal fibroblasts, 10 μM, 24 hrs, mean of n=3
[5] = test system: conjunctival fibrosis (scar tissue formation); conditions: preclinical model of conjunctival fibrosis; ref 18 (Yu-Wai-Man et al); cited from earlier work

SMILES: CN(C(=O)C1CCCN(C(=O)c2cccc(-c3ccco3)c2)C1)c1ccc(Cl)cc1 (centres unmarked) [Cmpd 26]
Reduction of SRE.L activity ([1]; relative to 1): 10 fold

SMILES: O=C(Nc1ccc(Cl)cc1)C1CN(C(=O)c2cccc(-c3ccncc3)c2)CC(F)(F)C1 (centres unmarked) [Cmpd 8f]
Reduction of bleomycin-induced increase in dermal thickness [2]: −55%
Reduction of bleomycin-induced increase in hydroxyproline content [2]: −62%

SMILES: C=C1CC(C(=O)Nc2ccc(Cl)cc2)CN(C(=O)c2cccc(-c3ccco3)c2)C1 (centres unmarked) [Cmpd 23]
Improvement of SRE.L potency ([1]; relative to 5-carbonyl/parent series): ~10 fold

SMILES: O=C(Nc1ccc(Cl)cc1)C1CCCN(C(=O)c2cccc(-c3ccco3)c2)C1 (centres unmarked) [Cmpd 1]
Effect on development of bleomycin-induced dermal fibrosis [3]: can attenuate the development of bleomycin-induced dermal fibrosis

Lengthening of half-time in MLM (factor) [4]: three
SMILES: O=C(Nc1ccc(Cl)cc1)C1CN(C(=O)c2cccc(-c3ccco3)c2)CC(F)(F)C1 (centres unmarked) [Cmpd 8a]
mrna remaining at 10 µM (ACTA2 expression): 9%
Effect on scar tissue formation [5]: prevent scar tissue formation
